The subject of one data set is MDA-MB-231. The data set can be described thus: sulfurhodamine B. Format: cell-based. The following applies: Homo sapiens, MDA-MB-231, 48 h, read-out: GI50 (50% cell growth inhibition). The method, boiled down: (§1)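 Cells were kept at 37 °C in 5% CO2 with 10% FBS and penicillin–streptomycin. MDA-MB-231 were grown in DMEM, the others in RPMI 1640. Cells were seeded at 5.0 × 10^3/well and left 24 h before serial dilutions of test compound (1.85–150 μM) for 48 h. Cells were fixed with 10% TCA, stained with 0.4% SRB and washed with 1% acetic acid. Bound dye was dissolved in 10 mM Tris (pH 10.5) and read at 510 nm. Doxorubicin served as positive control.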

The test system of a further data set is NCI-H460. The data set can be described thus: MTT assay, NCI-H460. In kind it is cell-based, human. The following applies: for GI50: Homo sapiens, NCI-H460, 72 h, read-out: GI50 (50% cell growth inhibition). An outline of the steps: (§2)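 Cells were grown in RPMI 1640 with 10% FBS and penicillin–streptomycin at 37 °C in 5% CO2. The P-gp-overexpressing NCI-H460/R line was derived from NCI-H460 by stepwise doxorubicin (5–100 nM, 3 months). Test compound (2.5–50 μM) ran 72 h, then MTT (1 mg/mL) 4 h at 37 °C. Formazan was dissolved in DMSO and read at 540 nm. Viability was relative to untreated cells, giving GI50. At least two independent experiments were run in triplicate. Paclitaxel served as positive control.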

The subject of another data set is NCI-H460/R. Put plainly: MTT assay, NCI-H460/R. In kind it is cell-based. Particulars: Homo sapiens, NCI-H460, 72 h, read-out: GI50 (50% cell growth inhibition). The method, boiled down: as §2
In data set [1] the test system is MCR-5. Put plainly: MTT assay, MCR-5 normal lung cells. In kind it is cell-based. Particulars: Homo sapiens, MCR5, 72 h, read-out: GI50 (50% cell growth inhibition). The method, boiled down: as §2
For orientation: Formazan colour is commonly taken as a measure of viable cells.

A further data set deals with MCF-7. Put plainly: sulfurhodamine B. Particulars: Homo sapiens, MCF7, 48 h, read-out: GI50 (50% cell growth inhibition). Format: cell-based. An outline of the steps: as §1
For another data set, the system named is HCT116. The data set can be described thus: sulfurhodamine B. Format: cell-based. The following applies: Homo sapiens, HCT-116, 48 h, read-out: GI50 (50% cell growth inhibition). The method, boiled down: as §1
For another data set, the system named is AGS. Particulars: read-out: cytotoxicity class (GI50), gastric; cited from earlier work.
The subject of a further data set is HL-60. The following applies: read-out: cytotoxicity class (GI50); HL-60, leukemia/lymphoma; cited from earlier work.
The next data set deals with Molt-3. Particulars: read-out: cytotoxicity class (GI50); Molt-3, leukemia/lymphoma; cited from earlier work.
A further data set deals with MEL-1. Particulars: read-out: cytotoxicity class (GI50); MEL-1, leukemia/lymphoma; cited from earlier work.
The next data set relates to MV-3. The following applies: read-out: cytotoxicity class (GI50); cited from earlier work.
A further data set deals with PaCa-2. The following applies: read-out: cytotoxicity class (GI50); cited from earlier work.
The test system of data set [2] is MCR-5. The following applies: read-out: cytotoxicity class (GI50); cited from earlier work.

Read-outs that look alike come from different tables or passages of the source. Marks after values point to notes of the source that are not given here.

For `O=C(/C=C/c1ccc(O)c(O)c1)O[C@H](Cc1ccc(O)c(O)c1)C(=O)O` [(1), rosmarinic acid], the GI50 with MDA-MB-231, with NCI-H460, with NCI-H460/R and with MCR-5 [1] was more than 100 µM in each case.

With `COc1cccc2c1C(=O)c1c(O)c3c(c(O)c1C2=O)C[C@@](O)(C(=O)CO)C[C@@H]3O[C@H]1C[C@H](N)[C@H](O)[C@H](C)O1` [DOX, Doxorubicin], the GI50 in the data set on MDA-MB-231 is 0.072 µM; in the data set with MCF-7, 0.16 µM; in the data set with HCT116, 0.125 µM.

For `CC(=O)O[C@H]1C(=O)[C@@]2(C)[C@H]([C@H](OC(=O)c3ccccc3)[C@]3(O)C[C@H](OC(=O)[C@H](O)[C@@H](NC(=O)c4ccccc4)c4ccccc4)C(C)=C1C3(C)C)[C@]1(OC(C)=O)CO[C@@H]1C[C@@H]2O` [PCX, Paclitaxel], the figures for the GI50 with NCI-H460, in the data set on NCI-H460/R and in the data set on MCR-5 [1] were 0.0006 µM, 0.117 µM and 0.523 µM, respectively. Moreover, in the data set on NCI-H460 (MCR-5 vs NCI-H460, MTT assay), the “Selectivity index, SI = GI50(MCR-5)/GI50(NCI-H460)” value is recorded as “PCX 872***”.

As to `CC(C)C1=C(O)C(=O)C2=C(CC[C@H]3C(C)(C)CCC[C@]23C)C1=O` [R1 = H, R2 = H, R3 = OH, royleanone], the GI50 with AGS is more than 30 µM; in the data set on HL-60, more than 30 µM; in the data set on Molt-3, 10 to 30 µM; in the data set on MEL-1 it was more than 30 µM; in the data set with MV-3 it was more than 30 µM; with PaCa-2, more than 30 µM. Further, the GI50 in the data set on MCR-5 [2] is 10 to 30 µM.
